Source: PubChem
IDH1 R132H inh – blocks human IDH1 R132H reductase activity; O75874; diaphorase/resazurin fluorescence, 60 min; inhibition, % at 10 µM; actives 0.18% (n = 70,000); AID 624101; in the data active means inhibition above about 34%; inconclusive means no clear call, values can overlap the other calls; inactive means below about 11%
Target sequence (O75874 whole entry R132H): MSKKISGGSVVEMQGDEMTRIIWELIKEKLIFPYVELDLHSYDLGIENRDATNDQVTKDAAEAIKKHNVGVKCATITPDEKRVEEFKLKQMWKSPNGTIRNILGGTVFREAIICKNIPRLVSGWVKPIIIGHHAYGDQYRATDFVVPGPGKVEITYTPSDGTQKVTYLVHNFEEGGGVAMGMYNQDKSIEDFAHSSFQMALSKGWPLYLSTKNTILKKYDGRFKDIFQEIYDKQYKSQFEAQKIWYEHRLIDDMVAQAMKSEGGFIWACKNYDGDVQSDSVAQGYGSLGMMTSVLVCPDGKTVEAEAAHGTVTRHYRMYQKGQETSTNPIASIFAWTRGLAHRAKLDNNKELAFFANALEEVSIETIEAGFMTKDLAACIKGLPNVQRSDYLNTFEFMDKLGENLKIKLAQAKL
Pf Dd2 inh – blocks growth of Plasmodium falciparum Dd2 parasites; P. falciparum Dd2 growth, SYBR Green, 72 h; active compounds read low; activity change, % at 10 µM; actives 2.3% (n = 94,000); AID 1159554; in the data active means activity change below about -80%; inconclusive means no clear call, values can overlap the other calls
GASC1 inh – inhibitors of human demethylase GASC-1 KDM4C. Q9H3R0. GST-KDM4C 2-372, H3K9me3 peptide, LANCE TR-FRET. inhibition, % at 12.5 µM. actives 0.15% (n = 96,000). AID 720574;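 active means mean replicate inhibition above about 25%, with at least 55% of replicates also reaching it, limit read from the data, passing the limit was not always enough; inconclusive means only one of those two conditions met; inactive means neither condition met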
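System: N-terminal GST-fused human GASC-1 (KDM4C) fragment, residues 2-372; amount: enzyme final amount 10 nM; incubation: reaction 30 min RT, detection step 1 h RT; medium: HEPES buffer, pH 7.5, plus ascorbate; technique: LANCE TR-FRET, Eu antibody, ULight-streptavidin, EDTA, ex 340 nm, em 618/671 nm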
T cruzi growth-1 – inhibitors of T. cruzi proliferation. inhibition, % at 8.34 µM. AID 624255. T. cruzi beta-gal in NIH3T3, GalScreen luminescence, 90 h. actives 5.9% (n = 77,000);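 active means mean inhibition above about 93%, with at least 55% of replicates each passing it, limit read from the data, passing the limit was not always enough; inconclusive means only one of those two conditions holds; inactive means neither condition holds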
T cruzi growth-2 – Trypanosoma cruzi proliferation inhibition | actives 72% (n = 5,600) | shares compounds with T cruzi growth-1 | T. cruzi beta-gal in NIH3T3, GalScreen luminescence, 90 h | inhibition, % at 8.35 µM | AID 651739;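 active means mean replicate inhibition above about 95% and at least 55% of replicates individually reaching it, limit read from the data; inconclusive means only one of the two criteria is met; inactive means neither criterion is met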
T cruzi growth-3 – blocks T. cruzi growth in NIH3T3 host cells; shares compounds with T cruzi growth-1; T. cruzi beta-gal in NIH3T3, GalScreen luminescence, 90 h; inhibition, % at 2.09 µM; actives 21% (n = 5,600);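 active means mean inhibition above about 95%, with at least 55% of replicates also reaching it, limit read from the data; inconclusive means meets just one of the two conditions; inactive means meets neither condition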
NIH3T3 tox – cytotoxicity in mouse NIH/3T3 fibroblasts; shares compounds with T cruzi growth-1; NIH/3T3 viability, CellTiter-Glo ATP luminescence, 90 h; cytotoxicity (signal decrease), % at 8.35 µM; actives 14% (n = 5,600);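 active means mean signal decrease across replicates above about 35% based on untreated-well scatter, with enough replicates individually passing, limit read from the data; inconclusive means no rule stated though some were filed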
3T3 cytotox 2 – cytotoxicity in mouse NIH/3T3 fibroblasts | actives 56% (n = 5,600) | NIH/3T3 viability, CellTiter-Glo ATP luminescence, 90 h | inhibition, % at 24.9 µM | shares compounds with T cruzi growth-1;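 active means mean loss of cell viability signal at or above a set limit, and enough replicates individually reaching it; inconclusive means meets only the mean limit or only the replicate share; inactive means meets neither condition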
A number is an active result; 0 = inactive; ? = inconclusive; - = no result given; + = active, no number. Rows were chosen to be rich in hits. Some 5.8% of all compounds tested hit in one or more screens of this group.

SMILES	IDH1 R132H inh	Pf Dd2 inh	GASC1 inh	T cruzi growth-1	T cruzi growth-2	T cruzi growth-3	NIH3T3 tox	3T3 cytotox 2
CC(C)C#Cc1ccc([C@H]2[C@H](C#N)N(C(=O)C3CCC3)[C@H]2CO)cc1	-	0	0	96.5	107.9	0	0	0
O=C(C[C@@H]1C[C@@H]2c3cc(NC(=O)Nc4ccc(C(F)(F)F)cc4)ccc3O[C@@H]2[C@H](CO)O1)NCc1ccc(Cl)cc1	0	0	0	166	109	0	0	0
C[C@H]1CN([C@@H](C)CO)S(=O)(=O)c2ccc(C#CC3CC3)cc2O[C@H]1CN(C)Cc1ccccc1F	0	0	0	106	106	0	0	107
CC(C)C#Cc1ccc2c(c1)O[C@H](CN(C)C(=O)c1cccnc1)[C@@H](C)CN([C@H](C)CO)S2(=O)=O	0	0	0	0	-	-	-	-
N#C[C@@H]1[C@H](c2ccc(C#CC3CCCC3)cc2)[C@@H](CO)N1S(=O)(=O)c1ccccc1	-	0	0	97.5	96.3	106.9	0	107.7
CC(C)CC#Cc1ccc2c(c1)O[C@H](CN(C)C(=O)Cc1ccccc1)[C@@H](C)CN([C@H](C)CO)S2(=O)=O	0	0	0	125.5	98.1	?	0	104.7
N#Cc1cccc(-c2ccc([C@H]3[C@@H](CO)N4CCCCN(Cc5ccccc5F)C[C@@H]34)cc2)c1	-	0	0	99.4	103.9	0	0	97.1
CCS(=O)(=O)N1CCCCN2[C@H](CO)[C@H](c3ccc(C#Cc4ccccn4)cc3)[C@@H]2C1	-	0	0	0	-	-	-	-
C/C=C/c1ccc([C@@H]2[C@H](CO)N(Cc3ccccn3)[C@H]2CNC(C)=O)cc1	-	0	0	97.7	0	0	0	0
CC=Cc1ccc2n(c1=O)C[C@@H]1[C@@H](CO)[C@H](C(=O)Nc3ccc(-c4ccccc4)cc3)[C@H]2N1C(=O)CC (mixture of isomers)	-	-	0	134.6	102.6	0	0	48.0
C[C@H](CO)N1C[C@H](C)[C@@H](CN(C)CC2CCCCC2)Oc2ccc(NC(=O)Nc3ccc4c(c3)OCO4)cc2CC1=O	-	0	0	0	-	-	-	-
Cc1cc(C#N)c2c(C)ccc(C(C)C)cc1-2	0	-	-	-	-	-	-	-
N#C[C@H]1[C@@H](c2ccc(C#Cc3cccc(F)c3)cc2)[C@H](CO)N1C(=O)C1CC1	-	0	0	98	100	100	39	95
C[C@H](CO)N1C[C@H](C)[C@H](CN(C)Cc2ccncc2)Oc2ccc(NC(=O)Nc3ccc4c(c3)OCO4)cc2C1=O	0	0	0	117	0	0	0	34
O=C(C1CCOCC1)N1CC[C@@H]2[C@H]1c1cc(-c3cccc(F)c3)ccc1N[C@@H]2CO	-	0	0	0	-	-	-	-
C[C@@H]1CN([C@@H](C)CO)C(=O)c2cccc(NC(=O)c3ccncc3)c2O[C@@H]1CN(C)Cc1ccccc1	-	0	0	0	-	-	-	-
C[C@@H]1CCCCO[C@@H](CN(C)C(=O)Nc2ccccc2)[C@H](C)CN([C@H](C)CO)C(=O)c2cc(NC(=O)Cc3ccccc3)ccc2O1	0	0	0	0	-	-	-	-
C[C@@H]1CCCCO[C@H](CN(C)CC2CCCCC2)[C@@H](C)CN([C@H](C)CO)C(=O)c2cc(NC(=O)Nc3ccc4c(c3)OCO4)ccc2O1	-	0	0	97	109	112	0	83
COc1ccc(Cl)cc1NC(=O)CN(c1c(C)cccc1C)S(C)(=O)=O	0	-	-	-	-	-	-	-
OCCN(CCO)c1nc(-c2ccccc2)nc2sc(-c3ccccc3)cc12	0	-	-	-	-	-	-	-
COc1ccc(NC(=O)COc2ccc([N+](=O)[O-])cc2)cc1OC	0	-	-	-	-	-	-	-
C[C@@H]1CCCCO[C@@H](CN(C)Cc2ccc3c(c2)OCO3)[C@H](C)CN([C@@H](C)CO)C(=O)c2cc(NC(=O)Nc3ccc4c(c3)OCO4)ccc2O1	-	0	0	103	99	0	0	0
CCC(=O)N(C)C[C@H]1Oc2cc(C#CCC3CCCC3)ccc2S(=O)(=O)N([C@H](C)CO)C[C@H]1C	0	0	0	115.6	97.5	0	44.1	103.1
C[C@@H]1CCCCO[C@H](CN(C)C(=O)Cc2ccccc2)[C@H](C)CN([C@@H](C)CO)C(=O)c2cc(NC(=O)Nc3cccc4ccccc34)ccc2O1	-	0	0	101.2	104.6	0	0	0
CC(C)CC#Cc1cnc2c(c1)C(=O)N([C@H](C)CO)C[C@@H](C)[C@@H](CN(C)Cc1ccc(F)cc1)O2	0	0	0	0	-	-	-	-
SMILES	IDH1 R132H inh	Pf Dd2 inh	GASC1 inh	T cruzi growth-1	T cruzi growth-2	T cruzi growth-3	NIH3T3 tox	3T3 cytotox 2
CC(C)NC(=O)Nc1ccc2c(c1)C(=O)N([C@H](C)CO)C[C@H](C)[C@H](CN(C)S(=O)(=O)c1ccc(Cl)cc1)OCCCC[C@@H](C)O2	0	0	0	0	-	-	-	-
COc1ccc(NC(=O)Nc2ccc3c(c2)C(=O)N([C@@H](C)CO)C[C@H](C)[C@@H](CN(C)C(=O)C2CCCCC2)OCCCC[C@@H](C)O3)cc1	0	?	0	95.2	103.9	0	0	0
COc1cccc(C#Cc2ccc([C@@H]3[C@H](C#N)N(C(=O)C4CCCC4)[C@H]3CO)cc2)c1	-	0	0	-	-	-	-	-
O=C(C[C@@H]1CC[C@H]2[C@@H](COC[C@H](O)CN2Cc2ccc(Oc3ccccc3)cc2)O1)Nc1nccs1	-	0	0	193	104	0	0	?
O=C(Nc1ccccc1)N1CCCCN2[C@H](CO)[C@@H](c3ccc(C#Cc4cccnc4)cc3)[C@H]2C1	-	0	0	0	-	-	-	-
C=CCN(CC=C)S(=O)(=O)c1ccc(C(=O)Nc2ccccc2-c2nc3ccccc3[nH]2)cc1	0	-	-	-	-	-	-	-
C[C@H](CO)N1C[C@H](C)[C@H](CN(C)C(=O)c2ccc(F)cc2)Oc2cc(-c3cccc(C#N)c3)ccc2S1(=O)=O	0	0	0	104	0	0	0	64
COc1ccc(NC(=O)Nc2ccc3c(c2)C(=O)N([C@H](C)CO)C[C@@H](C)[C@H](CN(C)S(=O)(=O)c2cccs2)OCCCC[C@@H](C)O3)cc1	-	0	0	108	108	0	0	0
C[C@H](CO)N1C[C@H](C)[C@@H](CN(C)C(=O)Nc2ccccc2F)Oc2cc(-c3cccc(C#N)c3)ccc2S1(=O)=O	-	0	0	?	103	0	41	69
O=C(Nc1ccccc1)N1CCCCN2[C@H](C1)[C@@H](c1ccc(-c3ccccc3)cc1)[C@@H]2CO	-	0	0	0	-	-	-	-
Cc1ccc(N(C(C)C(=O)Nc2ccc(Cl)cc2)S(C)(=O)=O)cc1C (stereo not given)	0	-	-	-	-	-	-	-
O=C(Cn1cnc2scc(-c3cccc([N+](=O)[O-])c3)c2c1=O)Nc1ccc(F)c(Cl)c1	0	-	-	-	-	-	-	-
N#C[C@@H]1[C@H](c2ccc(C#CCC3CCCC3)cc2)[C@H](CO)N1C(=O)c1ccccn1	-	?	0	0	-	-	-	-
CC(C)C#Cc1ccc([C@@H]2[C@@H](C#N)N(C(=O)C3CCC3)[C@@H]2CO)cc1	-	0	0	0	-	-	-	-
